Published values of several laboratories.
Compare with care: the assays were run in different laboratories.
INSR: Insulin receptor (INSR, Homo sapiens, UniProt P06213)
KCNA1: Potassium voltage-gated channel subfamily A member 1 (KCNA1, Homo sapiens, UniProt Q09470)

| SMILES | target | test | test system | setting | measurement | value |
| --- | --- | --- | --- | --- | --- | --- |
| Cc1cc([C@@H](C)Nc2ccccc2C(=O)O)c2nc(N3CCC(F)(F)CC3)c(C#N)c(=O)n2c1 | INSR | binding, competition with immobilised ligand | – | 1 µM | remaining binding | 100% |
| COc1ccc(S(=O)(=O)N(CC(=O)NO)CC(C)C)cc1 | Collagenase 3 (MMP13, Homo sapiens, UniProt P45452) | enzyme activity, inhibitor | – | 0.5 µM | inhibition | 51.2% |
| COc1cc(-c2cncc3c2CN(C)Cc2cc(N4CCNCC4)ccc2-3)cc(OC)c1OC | INSR | enzyme activity, inhibitor | – | 1 µM | remaining activity | 107% |
| O=C(O)CNc1cccc(CN(Cc2ccc(-n3cccn3)cc2)S(=O)(=O)c2cccnc2)n1 | Prostaglandin E2 receptor EP2 subtype (PTGER2, Homo sapiens, UniProt P43116) | ligand displacement, radioligand | – | 10 µM | inhibition | 95% |
| CC12CC3CC(C)(C1)CC(N)(C3)C2 | KCNA1 | ion current, inhibitor, patch clamp | – | 30 µM | inhibition | 45.8% |
| C=CC(=O)N1CCC(COCC(=O)N2CCN(c3nc(-c4cnc(N)nc4C(F)F)nc(N4CCOC[C@@H]4C)n3)CC2)CC1 | Serine/threonine-protein kinase SBK1 (SBK1, Homo sapiens, UniProt Q52WX2) | binding, competition with immobilised ligand | – | 1 µM | remaining binding | 100% |
| CNCCCC12CCC(c3ccccc31)c1ccccc12 | KCNA1 | ion current, inhibitor, patch clamp | – | 30 µM | inhibition | 50.2% |
| CNc1ncc2c(/C=C/C(=O)N3CCC(OC)CC3)nn(Cc3cccc(C(F)(F)F)c3)c2n1 | Cyclin-dependent kinase 3, with cyclin E1 (CDK3, Homo sapiens, UniProt Q00526) | enzyme activity, inhibitor, radiometric | – | 1 µM | remaining activity | 93% |
| CCCN1C[C@H](CSC)C[C@@H]2c3cccc4[nH]cc(c34)C[C@H]21 | KCNA1 | ion current, inhibitor, patch clamp | – | 10 µM | inhibition | 19.6% |
| Cc1cc(NC(=O)c2cccc(NC(=O)/C=C/CN(C)C)c2)ccc1Nc1nccc(-c2cccnc2)n1 | INSR | binding, competition with immobilised ligand | – | 1 µM | remaining binding | 81% |
| Cn1c(=O)c2[nH]cnc2n(C)c1=O | KCNA1 | ion current, inhibitor, patch clamp | – | 10 µM | inhibition | 2.05% |
| CC[C@H](C)[C@H](NC(=O)[C@H](CCC(N)=O)NC(=O)[C@H](CCCNC(=N)N)NC(=O)[C@H](CO)NC(=O)[C@H](Cc1c[nH]cn1)NC(=O)[C@@H]1CCCN1C(=O)[C@H](C)NC(=O)[C@H](CO)NC(=O)[C@H](CC(C)C)NC(=O)CNC(=O)[C@@H]1CCCN1C(=O)[C@H](CCC(N)=O)NC(=O)[C@H](CCC(N)=O)NC(=O)[C@H](CCCNC(=N)N)NC(=O)[C@H](CO)NC(=O)CNC(=O)[C@H](CO)NC(=O)[C@H](CO)NC(=O)[C@H](CCC(=O)O)NC(=O)[C@@H]1CCCN1C(=O)[C@@H]1CCCN1C(=O)[C@@H]1CCCN1C(=O)[C@H](CO)NC(=O)[C@H](CC(C)C)NC(=O)[C@H](CO)NC(=O)[C@@H](NC(=O)CN)[C@@H](C)O)C(=O)N1CCC[C@H]1C(=O)N[C@@H](C)C(=O)N1CCC[C@H]1C(=O)N[C@@H](CCC(N)=O)C(=O)NCC(=O)N[C@@H](C)C(=O)N[C@H](C(=O)N[C@@H](CC(C)C)C(=O)N[C@H](C(=O)N[C@@H](CCC(N)=O)C(=O)N[C@@H](CCCNC(=N)N)C(=O)N[C@@H](CCC(=O)O)C(=O)N[C@@H](CCCCN)C(=O)N[C@@H](CC(=O)O)C(=O)N[C@@H](CC(C)C)C(=O)N1CCC[C@H]1C(=O)N[C@@H](CC(N)=O)C(=O)N[C@@H](Cc1ccc(O)cc1)C(=O)N[C@@H](CC(N)=O)C(=O)N[C@@H](Cc1c[nH]c2ccccc12)C(=O)N[C@@H](CC(N)=O)C(=O)N[C@@H](CO)C(=O)N[C@@H](Cc1ccccc1)C(=O)NCC(=O)N[C@@H](CC(C)C)C(=O)N[C@@H](CCCNC(=N)N)C(=O)N[C@@H](Cc1ccccc1)C(N)=O)C(C)C)C(C)C | KiSS-1 receptor (KISS1R, Homo sapiens, UniProt Q969F8, N119A) | inositol phosphate, agonist | HEK293 | – | Emax | 93.6% |
